The text below walks through data of publication PMC3880198 (Melanoma research, 2012).

For data set [1], the system named is advanced melanoma. Conditions: five of 32 treated patients with advanced melanoma; cited from earlier work.
Data set [2] deals with integrin αvβ3. The note with it: inhibits binding of the integrin to vitronectin; cited from earlier work.
Data set [3] has as its system metastatic melanoma. In kind it is in vivo, human. The note with it: for Median PFS in weeks (95% CI) / PFS rate at 8 weeks (95% CI): Kaplan-Meier estimate; for Best tumor response: PR / Best tumor response: SD / Best tumor response: CR: RECIST.
The conditions of data set [4]: cited from earlier work.
In data set [5] the test system is recurrent glioblastoma multiforme (GBM). Conditions: 81 patients with GBM; cited from earlier work.
The subject of data set [6] is integrin αvβ3. Put plainly: Tumoral αvβ3 expression by IHC staining. In kind it is in vivo, human. The procedure, abridged:
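Core-needle or skin punch tumor biopsies 5-7 days pre-treatment and cycle 1 day 8, within 6 h post-infusion. IHC with anti-αvβ3 LM 609; consensus grading by two pathologists on % positive cells (0 none; +1 1-10%; +2 11-25%; +3 26-75%; +4 >75%). Paired t-test, pre vs post.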

For data set [7], the system named is recurrent malignant glioma. The note with it: at 360 mg/m^2 and 2,400 mg/m^2; cited from earlier work.
Another data set concerns glioblastoma. Conditions: in combination with temozolomide and radiation therapy; cited from earlier work.
For data set [8] the following is noted: cited from earlier work. This is another data set of the same source.
Data set [9] deals with patients with metastatic melanoma. Put plainly: Toxicity evaluation. The note with it: both doses (500 mg and 2,000 mg i.v. twice weekly).
In the next data set the test system is melanoma. Conditions: combination of cilengitide and temozolomide, in vivo; cited from earlier work.
The nature of the next data set: clinical. On the set-up: species or system human. Conditions: in vivo; for Mean cilengitide concentration / level at 2 h / level at 4 h / level at 24 h: human, iv; for level at 2 h / level at 4 h / level at 24 h: Mean cilengitide concentration.
In data set [10] the test system is bFGF- and VEGF-mediated angiogenesis. The note with it: chorioallantoic membrane model; ref Cilengitide, Investigators Brochure; cited from earlier work.
The subject of data set [11] is melanoma and endothelial cells. Conditions: combination of cilengitide and temozolomide, in vitro; cited from earlier work.
Data set [12] deals with advanced melanoma. The note with it: cited from earlier work.
The subject of data set [13] is metastatic melanoma. Conditions: cited from earlier work.
Setting [14] is: among eight patients with matching samples and detectable αvβ3 at baseline.

Where two headings read alike, the source gives them in different places. Marks after values point to notes of the source that are not given here.

As to `CNC(=O)c1ccccc1Sc1ccc2c(/C=C/c3ccccn3)n[nH]c2c1` [axitinib], in the data set on advanced melanoma [1], the Objective clinical response was 16%.
For the molecule `CC(C)[C@H]1C(=O)N[C@@H](CCCNC(=N)N)C(=O)NCC(=O)N[C@@H](CC(=O)O)C(=O)N[C@H](Cc2ccccc2)C(=O)N1C` [cilengitide, Cilengitide], the “Binding to integrin αvβ3 (nanomolar range)” value with integrin αvβ3 [2] is listed as ~ 2 nM. In the data set with metastatic melanoma [3] (500-mg dose (n=14)), the “Response rate (CR+PR)” value is reported as 0%, the “Median PFS in weeks (95% CI)” value was 8.0 weeks, the “PFS rate at 8 weeks (95% CI)” value was 14% (4-52%) and the “Best tumor response: PR” value worked out at 0. The “Best tumor response: SD” value in the data set on metastatic melanoma [3] (500-mg dose (n=14)) is on record as 2(14%). Also, the “Best tumor response: CR” value in the data set on metastatic melanoma [3] (500-mg dose i.v. twice weekly (n=14)) worked out at 0. Also, in the data set on metastatic melanoma [3] (2,000-mg dose (n=12)), the “Response rate (CR+PR)” value is recorded as 8%, the “Median PFS in weeks (95% CI)” value is reported as 7.9 weeks and the “Best tumor response: SD” value is listed as 0. Also, the “Best tumor response: PR” value in the data set on metastatic melanoma [3] (2,000-mg dose (n=12), patient initially progressed after 4 weeks) is 1 (8%) ^†. Besides, the “Best tumor response: CR” value with metastatic melanoma [3] (2,000-mg dose i.v. twice weekly (n=12)) turned out to be 0. For the same molecule, in the data set with metastatic melanoma [3] (Overall patients (n=26)), the “Response rate (CR+PR)” value is listed as 4%, the “Median PFS in weeks (95% CI)” value is 8.0 (7.9-8.1) weeks, the “PFS rate at 8 weeks (95% CI)” value was 12% (4-33%) and the “Best tumor response: CR” value is recorded as 0. Besides, in the data set on metastatic melanoma [3] (Overall patients (n=26)), the “Best tumor response: PR” value was 1 (4%) ^† and the “Best tumor response: SD” value is 2(8%). In addition, the “Clinical efficacy as single agent” value in the data set with metastatic melanoma [3] (dose up to 2,000 mg twice weekly, metastatic melanoma) was “minimal clinical efficacy”. For the same molecule, the “Patients free of disease progression per RECIST at 8 weeks” value with metastatic melanoma [3] (of 26 treated patients) is reported as “three”. Further, in the data set on metastatic melanoma [3] (single patient, 2,000 mg, later partial response), the “Increase in the sum of the largest diameters of five target lesions after one treatment cycle” value was determined as 28%. Also, the Half-life entry in data set [4] is on record as “less than 5 hours”. The Half-life in [4] (doses of 120-1,200 mg/m^2, phase I trials) is 2.3 to 4.0 h. Besides, in data set [4] (phase I trials), the Maximum-tolerated dose result is “has not been established”. In addition, the “Median OS duration” value in data set [5] was 9.9 months. Also, in the data set with integrin αvβ3 [6] (setting [14]), the “Patients in whom αvβ3 expression decreased” value is recorded as “five” and the “Patients in whom αvβ3 expression increased” value is reported as “none”. For the same molecule, the “Overall tumoral αvβ3 expression with cilengitide treatment” value with integrin αvβ3 [6] (baseline vs day 8, 17 matching samples, paired t-test P=0.05) is “decreased”. Moreover, the “Response in patients with recurrent malignant glioma” value in [7] is “Complete responses were reported”. For the same molecule, in the data set on glioblastoma, the “6-month PFS rate” value was 69%, the “12-month PFS rate” value is 33% and the “Median PFS” value was 8.0 months. For the same molecule, in data set [8], the “Concentration noted to be active in preclinical studies (biologically active level)” value is on record as 11-13 μg/mL. Also, in data set [9], the Tolerability result is “well tolerated”. The Tumor reduction result in the data set with melanoma is reported as “more effective tumor reduction compared with temozolomide alone”. This molecule also registered a Mean cilengitide concentration in the data set “clinical” (500 mg, 2 h) of 17.6 µg/mL. In the data set “clinical” (500 mg, 4 h), this molecule returned a Mean cilengitide concentration of 8.75 µg/mL. Further, in “clinical” (500 mg), the level at 2 h was 18200 ng/mL, the level at 4 h turned out to be 8250 ng/mL and the level at 24 h worked out at 40 ng/mL. The Mean cilengitide concentration in “clinical” (2000 mg, 2 h) was found to be 65.8 µg/mL. The molecule also returned a Mean cilengitide concentration in the data set “clinical” (2000 mg, 4 h) of 30.5 µg/mL. The Mean cilengitide concentration in “clinical” (2000 mg, 24 h) was found to be 0.58 µg/mL. Also, in “clinical” (2000 mg), the level at 2 h is 73200 ng/mL, the level at 4 h stood at 35900 ng/mL and the level at 24 h came out at 710 ng/mL. In the data set “clinical”, the “Accumulation after repeated biweekly doses” value is on record as “No accumulation was observed” and the “Increases in plasma concentrations at the given time points with dose” value is “dose proportional”. Also, the “Cytokine-induced bFGF- and VEGF-mediated angiogenesis” value in data set [10] was “blocked”. In addition, the “Antiproliferative effects of the combination” value in data set [11] is “synergistic antiproliferative effects”.
On to `CN(C)/N=N/c1[nH]cnc1C(N)=O` [dacarbazine], for which, in the data set on advanced melanoma [12], the “Estimated PFS rate at 8 weeks” value is reported as “approximately 40%”.

B1: etaracizumab (antibody, chains of the INN, looked up, V domains shown)
VH: QVQLVESGGGVVQPGRSLRLSCAASGFTFSSYDMSWVRQAPGKGLEWVAKVSSGGGSTYYLDTVQGRFTISRDNSKNTLYLQMNSLRAEDTAVYYCARHLHGSFASWGQGTTVTVSS
VL: EIVLTQSPATLSLSPGERATLSCQASQSISNFLHWYQQRPGQAPRLLIRYRSQSISGIPARFSGSGSGTDFTLTISSLEPEDFAVYYCQQSGSWPLTFGGGTKVEIK
Turning to B1, the “Patients with a clinical response” value in the data set with metastatic melanoma [13] (combination arm with dacarbazine) was 12.7%; in the data set on metastatic melanoma [13] (etaracizumab alone, 57 patients) it was “none”.
